Data as given in PMC3589821 (Biochemistry, 2013).
Residue numbers refer to the chain shown, from its start.

What was measured:
Ath α-DOX [1] = molecular target: T1, Ath α-DOX (Arabidopsis thaliana, UniProt Q9SGH6, H318Q); assay: oxygen electrode, oxygenase activity; assay type: biochemical; conditions: co-substrate O2
T1 sequence (Q9SGH6 1-639 H318Q): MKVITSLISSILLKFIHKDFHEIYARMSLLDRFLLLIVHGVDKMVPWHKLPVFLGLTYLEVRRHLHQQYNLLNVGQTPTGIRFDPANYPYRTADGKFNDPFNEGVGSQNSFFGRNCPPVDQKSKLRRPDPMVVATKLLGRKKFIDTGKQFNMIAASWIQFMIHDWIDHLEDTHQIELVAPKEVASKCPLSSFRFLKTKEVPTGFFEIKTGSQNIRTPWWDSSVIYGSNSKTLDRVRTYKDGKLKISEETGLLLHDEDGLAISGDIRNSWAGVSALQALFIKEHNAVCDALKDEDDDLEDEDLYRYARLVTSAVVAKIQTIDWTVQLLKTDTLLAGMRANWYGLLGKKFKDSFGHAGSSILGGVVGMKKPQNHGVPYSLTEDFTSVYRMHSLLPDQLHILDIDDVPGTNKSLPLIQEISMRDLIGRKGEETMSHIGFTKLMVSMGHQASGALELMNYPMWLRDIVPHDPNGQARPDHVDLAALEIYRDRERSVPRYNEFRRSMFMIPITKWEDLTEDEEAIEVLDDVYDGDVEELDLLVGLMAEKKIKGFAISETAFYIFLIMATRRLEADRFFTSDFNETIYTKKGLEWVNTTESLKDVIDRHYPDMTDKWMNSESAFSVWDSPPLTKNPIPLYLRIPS

Ath α-DOX [2] = molecular target: T2, Ath α-DOX (Arabidopsis thaliana, UniProt Q9SGH6); assay: oxygen electrode, oxygenase activity; assay type: biochemical; conditions: co-substrate O2
T2 sequence (Q9SGH6 1-639): T1 sequence (Q9SGH6 1-639 H318Q) with Q318H
Method in brief: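 Codon-optimized Ath α-DOX (wild type or point mutants) was expressed in E. coli M15 with 1mM IPTG and 250μM δ-aminolevulinic acid at 23°C for 16 h. It was solubilized in 0.7% C10M, purified by IMAC and size exclusion, and dialyzed a week in 20mM TRIS pH 8.0, 150mM NaCl, 0.2% C10M to remove imidazole. O2 consumption was followed by oxygen electrode with αLA, LA or OA substrates. KM values came from triplicate measurements.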

Ath α-DOX [3] = molecular target: T2, Ath α-DOX; assay: X-ray crystal structure, […] Å; assay type: binding; conditions: iron liganded to His-389; water as sixth ligand; pH 8.0
Ath α-DOX [4] = molecular target: T2, Ath α-DOX; assay: oxygen electrode, oxygenase activity; assay type: biochemical; conditions: 1 mM imidazole, 60 min preincubation

| Km (Ath α-DOX [2]) | SMILES | other results |
| --- | --- | --- |
| 15 ± 1.9 µM | CCCCCCCC/C=C\CCCCCCCC(=O)O [OA, oleic acid] |  |
|  | C=CC1=C(C)C2=Cc3c(C=C)c(C)c4[n]3[Fe+][n]3c(c(C)c(CCC(=O)O)c3=CC3=NC(=C4)C(C)=C3CCC(=O)O)=CC1=N2 [heme] | X-ray crystal structure, 1.70 Å (Ath α-DOX [3]): The heme is liganded to the side chain of His-389 |
|  | c1c[nH]cn1 [imidazole] | % reduction in activity at 1 mM (Ath α-DOX [4]): 50% |
| 36 ± 3.2 µM | CC/C=C\C/C=C\C/C=C\CCCCCCCC(=O)O [αLA, α-linolenic acid] |  |

| SMILES | Km (Ath α-DOX [2]) | other results |
| --- | --- | --- |
| CCCCC/C=C\C/C=C\CCCCCCCC(=O)O [LA, linoleic acid] | 23 ± 2 µM | Km (Ath α-DOX [1]): 18.2 ± 2.4 µM |
